Assay results of several laboratories.
Each line is one published result; the experiments were not run side by side.
Target: Ephrin type-B receptor 2 (EPHB2, Homo sapiens, UniProt P29323)
Sequence (P29323 1-1055, as in one of the studies): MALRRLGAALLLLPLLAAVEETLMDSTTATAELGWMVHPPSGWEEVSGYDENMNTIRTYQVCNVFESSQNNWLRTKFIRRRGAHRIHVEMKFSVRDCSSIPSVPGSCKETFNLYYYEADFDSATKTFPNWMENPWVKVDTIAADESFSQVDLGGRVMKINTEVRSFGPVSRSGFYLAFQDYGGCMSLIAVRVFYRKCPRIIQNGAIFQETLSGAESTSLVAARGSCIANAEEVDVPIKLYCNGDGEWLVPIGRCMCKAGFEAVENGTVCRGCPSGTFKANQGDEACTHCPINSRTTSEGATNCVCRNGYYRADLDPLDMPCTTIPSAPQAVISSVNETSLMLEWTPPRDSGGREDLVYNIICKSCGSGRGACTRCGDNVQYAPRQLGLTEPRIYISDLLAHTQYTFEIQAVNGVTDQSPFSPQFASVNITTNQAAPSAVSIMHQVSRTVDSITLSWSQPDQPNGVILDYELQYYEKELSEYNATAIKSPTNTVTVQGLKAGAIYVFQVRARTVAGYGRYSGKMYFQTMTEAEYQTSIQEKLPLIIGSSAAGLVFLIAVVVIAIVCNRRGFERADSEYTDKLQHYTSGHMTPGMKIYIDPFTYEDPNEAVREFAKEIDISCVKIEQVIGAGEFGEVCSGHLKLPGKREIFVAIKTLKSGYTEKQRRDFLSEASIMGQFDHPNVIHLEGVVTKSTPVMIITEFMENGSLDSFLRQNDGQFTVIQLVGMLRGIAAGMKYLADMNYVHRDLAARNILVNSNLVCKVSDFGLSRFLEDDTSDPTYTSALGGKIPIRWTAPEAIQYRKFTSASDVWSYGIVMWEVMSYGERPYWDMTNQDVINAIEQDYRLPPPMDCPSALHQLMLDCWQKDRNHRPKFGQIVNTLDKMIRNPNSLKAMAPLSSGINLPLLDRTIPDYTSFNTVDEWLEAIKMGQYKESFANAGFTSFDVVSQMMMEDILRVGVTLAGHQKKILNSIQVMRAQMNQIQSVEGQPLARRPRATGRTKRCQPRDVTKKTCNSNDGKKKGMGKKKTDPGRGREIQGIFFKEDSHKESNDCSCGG

Compound	read-out	method	concentration	remaining binding [%]
COc1ccc2c(c1)O[C@@H](c1ccc(OC)c(OC)c1)C[C@H]2NC(=O)C1(c2ccc3c(c2)OC(F)(F)O3)CC1	cell-free assay	competition with immobilised ligand	1 µM	100
O=C(Nc1c[nH]nc1C(=O)NC1CCNCC1)c1cc(F)cc(F)c1	binding	competition with immobilised ligand	1 µM	100
FC(F)(F)Oc1cccc(-c2cnc3ccc(-c4ccncc4)nn23)c1	cell-free assay	competition with immobilised ligand	5 µM	96
N[C@@H]1CCN(c2nccc(-c3cnn4ncccc34)n2)C1	binding	–	1 µM	100
O=C(O)[C@H]1[C@H](Cn2nnc3ccccc3c2=O)CC[C@@H]1C(=O)c1ccc(OCCC2CCOCC2)cc1	cell-free assay	competition with immobilised ligand	1 µM	100
C[C@@H]1CCN(c2nccc(-c3cnn4ncccc34)n2)C1	binding	–	1 µM	100
O=C(NCCCN1CCOCC1)c1ccc(Nc2ncc(Cl)c(-c3ccc(Cl)s3)n2)cc1	binding	competition with immobilised ligand	1 µM	100
COCCOc1nc(-c2ccc(Cl)nc2)nc2c1CN(C(=O)c1ncn3ccccc13)CC2	cell-free assay	competition with immobilised ligand	0.1 µM	79
O=C(NCCCN1CCOCC1)c1ccc(Nc2nccc(-c3cc4ccccc4s3)n2)cc1	binding	competition with immobilised ligand	1 µM	98
COc1cnc(Nc2cccc(S(N)(=O)=O)c2)nc1N1CCN(c2ccccc2)C(=O)C1	binding	competition with immobilised ligand	1 µM	99
CS(=O)(=O)NCC[C@H](NC(=O)c1cncc2c1cnn2-c1ccc(F)cc1)c1ccnc(S(C)(=O)=O)c1	cell-free assay	competition with immobilised ligand	1 µM	92
CN(C)c1nccc(-c2cnc3ncccn23)n1	binding	–	1 µM	92
CCN1CCN(Cc2ccc(C(=O)Nc3ccc(C)c(Oc4ccc5c(c4)CC(=O)N5)c3)cc2C(F)(F)F)CC1	binding	competition with immobilised ligand	1 µM	100
Cc1cnc(Nc2ccc(C(=O)N3CCC(N4CCCC4)CC3)cc2)nc1-c1cc2ccccc2s1	binding	competition with immobilised ligand	1 µM	65
CN(CCCC(F)(F)F)c1nccc(-c2cnn3ncccc23)n1	binding	–	1 µM	84
CO[C@H]1CC[C@H](CNc2ccc(S(=O)(=O)NC(=O)c3ccc(N4CCN(CC5=C(c6ccc(Cl)cc6)CC(C)(C)CC5)CC4)cc3Oc3cnc4[nH]ccc4c3)cc2[N+](=O)[O-])CC1	cell-free assay	competition with immobilised ligand	1 µM	75
CN(C)c1ncc(F)c(-c2cnn3ncccc23)n1	binding	–	1 µM	100
COc1ncc2cc3ccccc3nc2c1C#N	cell-free assay	competition with immobilised ligand	5 µM	99
